Results published in article PMC4021529 (British Journal of Cancer, 2014).
Several values for one entry are separate records, joined by “and”; a condition that tells them apart may be missing. Equal values may be shown once. Entries after “also recorded” stand apart in the source; their conditions may differ. Marks after values point to notes of the source that are not given here.

Experiments:
Type in all cases: in vivo, human
[1] = Phase I 3+3 dose escalation: MTD and dose-limiting toxicities; conditions: for maximum tolerated dose (MTD): Asian patients
In short: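 Open-label 3+3 escalation run separately for each schedule. Test compound given as a 2-h IV infusion every 3 weeks: A on day 1 (100, 200, 250, 300 mg, up to 400), B on days 1 and 8 (50, 100, 150, 200 mg, up to 250). MTD was the highest dose with DLT in ≤1 of 6 patients in course 1. Graded by CTCAE v3.0. Up to 18 patients treated at the MTD.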

[2] = Plasma pharmacokinetics; conditions: for clearance / AUC(0-inf) / MRT / Vd: human, plasma, iv; for AUC0–∞,norm / Cmax,norm / AUC0–168,norm: gMean, dose normalised
[3] = system: advanced solid tumours; assay: Objective tumour response; conditions: for median PFS: all dose groups
In short: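 Patients with advanced solid tumours at two Taiwanese sites. Test compound given as a 2-h IV infusion on day 1 (schedule A) or days 1 and 8 (schedule B), every 3 weeks. CT or MRI at baseline and at the end of every other course, assessed by RECIST 1.0. PFS estimated by Kaplan–Meier.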

[4] = QTcF interval, triplicate 12-lead ECG; conditions: for maximal mean change (±s.d.) from baseline in QTcF: 2 h post-administration, first two courses
[5] = schedule A, 100 mg (n=3), first 2-h i.v. infusion
[6] = schedule A, 200 mg (n=3), first 2-h i.v. infusion
[7] = schedule A, 250 mg (n=5), first 2-h i.v. infusion
[8] = schedule A, 300 mg (n=16), first 2-h i.v. infusion

In the case of `CC[C@@H]1C(=O)N(C)c2cnc(Nc3ccc(C(=O)N[C@H]4CC[C@H](N5CCN(CC6CC6)CC5)CC4)cc3OC)nc2N1C(C)C` [volasertib], the “time of occurrence of DLTs” value ([1]; both schedules) is reported as 8–15 treatment days, the “patients with DLTs during course 1” value ([1]; expansion cohort schedule A, 300 mg) is reported as “Four patients” and the “patients with DLTs” value ([1]; expansion cohort schedule B, 150 mg) is reported as “None”. The “patients with thrombocytopenia (grade 4) as DLT in first course” value ([1]; schedule A, 300 mg (MTD)) was “Two patients”, the “patients with a DLT related to neutropenia” value ([1]; schedule A, 300 mg (MTD), 17 patients) was “Four patients” and the “DLTs during course 1” value ([1]; schedule A, 300 mg (n=6), dose escalation) was “No DLTs”. The “duration of febrile neutropenia reported as DLT” value ([1]; schedule A, 300 mg, two patients) was 3 days and 4 days, the “patients with DLTs in first treatment course” value ([1]; schedule A, 350 mg (n=3)) was “All three patients” and the “maximum tolerated dose (MTD)” value ([1]; schedule A: 2-h i.v. infusion day 1 every 3 weeks) was 300 mg. The “DLTs of thrombocytopenia (grade 4)” value ([1]; schedule B) was “no DLTs”, the “patients with DLTs in first treatment course” value ([1]; schedule B, 200 mg (n=3)) was “two out of three patients” and the “maximum tolerated dose (MTD)” value ([1]; schedule B: 2-h i.v. infusion days 1 and 8 every 3 weeks) was 150 mg. The “DLTs after intra-individual dose escalation from MTD to a higher dose” value ([1]; up to 350 mg (schedule A, 3 patients) and 200 mg (schedule B, 1 patient)) was “No DLTs”, the “apparent terminal half-life (t1/2)” value ([2]; 2-h i.v. infusion, summary across doses) was 135 h and the clearance [2] was over 770 mL/min. It also gave an AUC(0-inf) ([2]; 100 mg) of 2140 ng·h/mL, an MRT ([2]; 100 mg) of 163 h and a Vd ([2]; 100 mg) of 7600 L. For the same compound, the clearance ([2]; 100 mg) was 780 mL/min, the AUC(0-inf) ([2]; 200 mg) was 3280 ng·h/mL and the MRT ([2]; 200 mg) was 98.2 h. It also gave a Vd ([2]; 200 mg) of 5980 L, a clearance ([2]; 200 mg) of 1020 mL/min and an AUC(0-inf) ([2]; 250 mg) of 6140 ng·h/mL. It also gave an MRT ([2]; 250 mg) of 109 h, a Vd ([2]; 250 mg) of 4440 L and a clearance ([2]; 250 mg) of 679 mL/min. The AUC(0-inf) ([2]; 300 mg) was 6260 ng·h/mL, the MRT ([2]; 300 mg) was 103 h and the Vd ([2]; 300 mg) was 4920 L. For the same compound, the clearance ([2]; 300 mg) was 798 mL/min, the AUC(0-inf) ([2]; 350 mg) was 9790 ng·h/mL and the MRT ([2]; 350 mg) was 93 h. The Vd ([2]; 350 mg) was 3320 L, the clearance ([2]; 350 mg) was 596 mL/min and the elimination route ([2]; low exposures of main metabolite, data not shown) was “primarily eliminated unchanged”. For the same compound, the “AUC0–∞,norm” value [2, 5] was 21.4 ng·h/mL/mg, the “Cmax,norm” value [2, 5] was 1.86 ng/mL/mg and the “AUC0–∞,norm” value [2, 6] was 16.4 ng·h/mL/mg. For the same compound, the “Cmax,norm” value [2, 6] was 2.70 ng/mL/mg, the “AUC0–∞,norm” value [2, 7] was 24.6 ng·h/mL/mg and the “Cmax,norm” value [2, 7] was 2.16 ng/mL/mg. For the same compound, the “AUC0–∞,norm” value [2, 8] was 20.9 ng·h/mL/mg, the “Cmax,norm” value [2, 8] was 1.63 ng/mL/mg and the “AUC0–∞,norm” value ([2]; schedule A, 350 mg (n=2), first 2-h i.v. infusion) was 28.0 ^a (ng h ml^−1) mg^−1. For the same compound, the “Cmax,norm” value ([2]; schedule A, 350 mg (n=3), first 2-h i.v. infusion) was 1.93 ng/mL/mg, the “AUC0–168,norm” value ([2]; schedule B, 50 mg (n=3), first 2-h i.v. infusion) was 11.8 ^b (ng h ml^−1) mg^−1 and the “Cmax,norm” value ([2]; schedule B, 50 mg (n=4), first 2-h i.v. infusion) was 2.12 ng/mL/mg. For the same compound, the “Cmax,norm” value ([2]; schedule B, 100 mg (n=3), first 2-h i.v. infusion) was 2.34 ng/mL/mg, the “AUC0–168” value ([2]; schedule B, 100 mg, first 2-h i.v. infusion, n=2, individual values) was 1390 ng·h/mL and the “AUC0–168,norm” value ([2]; schedule B, 150 mg (n=14), first 2-h i.v. infusion) was 12.6 ^d (ng h ml^−1) mg^−1. The “Cmax,norm” value ([2]; schedule B, 150 mg (n=15), first 2-h i.v. infusion) was 1.56 ng/mL/mg, the “AUC0–168,norm” value ([2]; schedule B, 200 mg (n=2), first 2-h i.v. infusion) was 16.6 ^a (ng h ml^−1) mg^−1 and the “Cmax,norm” value ([2]; schedule B, 200 mg (n=3), first 2-h i.v. infusion) was 2.05 ng/mL/mg. The accumulation ([2]; schedule B, administration on day 1 and day 8) was “No accumulation”, the “partial responses in the study” value ([3]; 59 treated patients, both schedules) was “two pre-treated patients; also recorded: Two partial responses” and the “duration of stable disease, individual patient” value ([3]; bladder urothelial cancer with lymph node metastasis, 50 mg schedule B) was over 8 months. The “patients with stable disease as best overall response” value (shortened to “patients with stable disease”) ([3]; overall, both schedules) was 26 (44.1%) patients (%), the “patients with stable disease” value ([3]; schedule A) was 14 (43.8%) patients (%) and the “median PFS” value ([3]; schedule A) was 49 days. The “patients with stable disease” value ([3]; schedule B) was 12 (44.4%) patients (%), the “median PFS” value ([3]; schedule B) was 56 days and the “best response of individual patient” value ([3]; ureteral urothelial carcinoma (wild-type FGFR3), 350 mg schedule A, two courses) was “partial response”. For the same compound, the “QTcF at 8-h post-dose assessment” value ([4]; first course) was “returned to baseline levels”, the “clinically relevant cardiac AEs related to a prolonged QT interval” value ([4]; in vivo) was “No related clinically relevant cardiac AEs” and the “maximal mean change (±s.d.) from baseline in QTcF” value ([4]; schedule A, 300 mg) was 21.0 (±10.6) ms. For the same compound, the “maximal mean change (±s.d.) from baseline in QTcF” value ([4]; schedule B, 150 mg) was 14.9 (±11.7) ms.
